PMI act = activators of human phosphomannose isomerase; 0.005% of 190,000 active; activation factor at 20 µM; purified human PMI, coupled resazurin fluorescence, 20 min; hits give high values; 1 = vehicle control, 0 substrate-free wells;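 active means activation factor of 2 or more at 20 µM, relative to plate controls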
Target sequence (P34949 whole entry, looked up): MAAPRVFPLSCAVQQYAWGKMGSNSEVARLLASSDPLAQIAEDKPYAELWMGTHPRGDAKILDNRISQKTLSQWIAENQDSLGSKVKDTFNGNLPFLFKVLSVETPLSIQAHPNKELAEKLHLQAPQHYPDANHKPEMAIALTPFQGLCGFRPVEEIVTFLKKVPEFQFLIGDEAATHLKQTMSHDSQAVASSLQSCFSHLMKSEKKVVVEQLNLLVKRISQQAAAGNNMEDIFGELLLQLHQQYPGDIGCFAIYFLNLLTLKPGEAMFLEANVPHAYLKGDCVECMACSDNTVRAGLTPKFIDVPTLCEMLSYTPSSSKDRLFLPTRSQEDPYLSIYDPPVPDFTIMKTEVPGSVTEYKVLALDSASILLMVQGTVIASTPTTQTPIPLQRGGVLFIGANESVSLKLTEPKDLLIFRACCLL
TNAP act hi DEA = activators of human TNAP at high phosphate acceptor concentration; activation factor at 20 µM; P05186; purified TNAP, CDP-star luminescence, 1 M DEA, 30 min; hits give high values; 0 = EDTA background, 1 = DMSO-only activity; 200,000 tested, under 10 active;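 active means activation factor at least 2 at 20 µM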
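Assay system: human TNAP; Input: enzyme diluted 1/800 final; Reagent: CDP-star luminogenic substrate at 100 µM final; Timing: 30 min, room temperature; Signal: luminescence; Evaluation: TNAP activation factor scaled between EDTA and DMSO control wells.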
TNAP inh hi DEA = blocks human TNAP under high phosphate acceptor concentration | P05186 | purified TNAP, CDP-star luminescence, 1 M DEA | inhibition, % at 20 µM | 0.03% of 200,000 active | AID 1135;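 active means over 50% inhibition of tissue-nonspecific alkaline phosphatase at 20 µM in the single-dose screen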;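 further: plate controls were DMSO wells for no effect and EDTA-quenched wells as full inhibition for full effect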
PMI act satM6P = activators of human phosphomannose isomerase at near-saturating mannose 6-phosphate; coupled PMI enzyme assay, resazurin fluorescence, 20 min; hits give high values; 1 = untreated enzyme, 0 = substrate-free blank; 0.34% of 190,000 active; activation factor at 20 µM; P34949; AID 1216;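 active means activation factor of 2 or more at 20 µM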
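Test system: Human PMI in coupled enzyme assay | Input: 15 ng/mL PMI | Medium: HEPES-buffered pH 7.4 with magnesium and detergent | Compound: One concentration, 20 µM, in 1% DMSO | Incubation: Enzyme reaction with compound 20 min at room temperature | Detection: Diaphorase-driven resazurin-to-resorufin fluorescence, excitation 544, emission 590 nm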
TNAP inh noacc = TNAP (human) inhibition, acceptor-free conditions. P05186. purified TNAP, CDP-star luminescence, 30 min. inhibition, % at 20 µM. 0.26% of 200,000 active. AID 1012;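 active means tissue-nonspecific alkaline phosphatase inhibition above about 50% at 20 µM in the single-dose screen, limit read from the data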;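 further: 0% = DMSO negative control and 100% = EDTA positive control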
Starred values were filed as active, the others as inactive; i = inactive; . = no result given. Most compounds without a hit are left out; they make up all but 0.6% or so of the library.

SMILES	PMI act	TNAP act hi DEA	TNAP inh hi DEA	PMI act satM6P	TNAP inh noacc
COc1ccc(-c2[nH]ncc2CN(Cc2nccn2C)C(C)C)c(F)c1	1	1	-4.9	1	25.5
CCOc1ccc(C2NC(=O)c3sc(=S)n(-c4ccccc4)c3N2)cc1 (stereo unspecified)	1.7	1	2.6	2.3*	4.3
NS(=O)(=O)c1ccc(CNC(=O)/C=C/c2ccccc2[N+](=O)[O-])cc1	1	1	3.5	0.9	62.1*
Cc1cccc(C)c1OCc1nnc2c3cnn(C)c3ncn12	0.8	1	-2.1	0.8	73.7*
Cc1c(-c2ccccc2)n[nH]c1C(=O)NN	1	1	-0.1	1.1	82.3*
CC1CCN(C(=O)COC(=O)c2n[nH]c3ccccc23)CC1	1	1	-0.3	1	58.3*
CN(C)c1ccc(/C=C/C=C2/SC(=S)N(c3ccccc3)C2=O)cc1	0.8	0.5	54.2*	0.7	55.4*
COCCCn1c(SCC(=O)Nc2sc3c(c2C#N)CCCC3)nnc1-c1ccncc1	1.1	0.4	55.2*	1	26.8
COc1cc(SC)ccc1C(=O)Nc1nccs1	1	1	1.1	1	-5.5
O=C(NC1CCCCC1)C(c1ccc(O)c(O)c1)N(C(=O)Cn1nnc2ccccc21)c1cccc(O)c1 (stereo unspecified)	0.5	1	-0.1	0.8	50.6*
c1ccc(CSc2nnc(SCc3ccccn3)s2)nc1	0.9	1	-4.3	0.9	-7.3
CC1(C)Cc2nc3sc(C(=O)O)c(N)c3cc2CS1	1.7	1	-0.7	2.4*	-11.9
CC(=O)/C(=N/Nc1ccccc1C)N1CCOCC1	1.5	1	-3.3	2.4*	-14.6
COc1ccc(N=Nc2nc3ccc(Br)cc3n2C)cc1	1.4	0.9	14.1	2.2*	14.0
O=C(OCC(=O)N1CCCCCC1)c1n[nH]c(=O)c2ccccc12	1	1.1	-6.9	1.1	-7.2
Cc1ccc(N2C(=O)[C@@H]3[C@H](C2=O)[C@H]2C=C(C(=O)c4ccccc4)C=CN2[C@@H]3C(=O)c2ccc(Cl)cc2)cc1	1.6	1	-1.5	2.1*	0.0
CCOC(=O)C(=O)NNc1ccc(C)cc1	1.4	1	-0.5	2*	-8.7
NS(=O)(=O)c1cnccc1Nc1ccc(Cl)cc1	0.9	0.1	90.1*	1	86.6*
O=C(c1ccco1)N(CCO)Cc1cc2cc3c(cc2[nH]c1=O)OCO3	1.1	1.1	-8.6	1	-9.6
O=C(c1ccc(Cl)cc1)c1oc2ccccc2c1CS(=O)c1ccccc1 (stereo unspecified)	1.3	1	-2.6	2.2*	-4.9
Cc1ccc2nc(N3C(=O)C(O)=C(C(=O)c4cc5ccccc5o4)C3c3cccs3)sc2c1 (stereo unspecified)	1.4	1	3.7	2*	8.7
CC(C)(C)NC(=O)c1cc(-c2ccccc2)n[nH]1	0.3	1	0.2	1.1	92.4*
Cc1ccc(C(=O)/C=C/c2ccco2)c(O)c1	1.1	1	1.7	1	-3.7
CCN1/C(=C/C=C/c2oc3ccc4ccccc4c3[n+]2CC)Oc2ccc3ccccc3c21	0.9	2*	-96.1	0.9	i
CCc1ccc2nc(N3C(=O)C(O)=C(C(=O)c4ccco4)C3c3cccs3)sc2c1 (stereo unspecified)	1.2	1	-0.8	1.2	-0.4
SMILES	PMI act	TNAP act hi DEA	TNAP inh hi DEA	PMI act satM6P	TNAP inh noacc
CCCN1CCC(=NNc2ccc(C(=O)O)cc2)CC1	1.8	1.1	-6.0	3*	-11.5
CCN(CCn1cccn1)Cc1nc(Cc2cccc(F)c2)no1	0.8	1	-4.4	0.9	-4.5
CSc1n[nH]c(/N=C/c2oc(O)c3ccccc23)n1	1.6	1	-3.6	1.6	3.7
COc1ccc(OC)c(-c2cc(C3CCN(c4ncccc4[N+](=O)[O-])CC3)[nH]n2)c1	0.9	1	1.8	1	-5.2
c1ccc(CSc2ccc(-c3ccccn3)nn2)nc1	1	1	0.1	1	54.5*
COc1ccc(C(=O)NNC(=O)CSc2nnc(C)n2C)cc1	1	1	-3.4	1	-10.3
COc1ccc(CCNC(=O)CN2C(=O)NC(C)(c3ccc([N+](=O)[O-])cc3)C2=O)cc1 (stereo unspecified)	1.1	1	-1.5	1	-11.0
Cc1c(Cl)c([N+](=O)[O-])nn1CC(=O)Nc1ccc2c(c1)OCO2	1	1	4.8	1	-4.5
CCc1nnc2c3cnn(-c4ccccc4)c3ncn12	1	1	4.0	1.1	52.6*
Cc1ccc(-c2cc(C(=O)N/N=C/c3ccco3)n[nH]2)s1	0.8	0.9	13.0	0.9	68.0*
CC(C)Cc1cc(C(=O)N2CCC(N3CCC(C(=O)N4CCOCC4)CC3)CC2)n[nH]1	1	1	-2.6	1	87.9*
COc1ccc(C2NN=C(c3ccc(C)cc3)S2)cc1OC (stereo unspecified)	1.8	1	-4.6	2.9*	-10.5
CC(O)CC(C(=O)NNc1ccccc1)C(=O)NNc1ccccc1 (stereo unspecified)	1.7	1	-3.1	2.5*	-12.8
CC(=O)N1CCc2ccccc2C1CC(=O)O (stereo unspecified)	1	1	2.4	1	-8.1
Cc1ccc(S(=O)(=O)N2CCOCC(=O)NCCOCCNC(=O)COCC2)cc1	1.1	1	-4.7	1	-14.4
CC(C)(C)c1ccc(C(CC(=O)O)NC(=O)c2ccccc2F)cc1 (stereo unspecified)	1.1	1	-2.5	0.8	-11.9
Nn1c(SCC(=O)N2CCOCC2)nnc1C1CC1	1.1	1.1	-5.5	1.1	-4.6
Cc1cnc(C(=O)N2CCCC(C(=O)c3ccc(Cl)cc3C)C2)cn1 (stereo unspecified)	1	1	-1.8	1.1	3.3
CCn1c(CNC(=O)Cc2ccc(OC)cc2)nnc1SCC(=O)c1ccccc1	1.7	1.1	-5.4	2.5*	2.5
Cc1oc2ccc(O)cc2c1C(=O)c1ccc([N+](=O)[O-])cc1	0.9	1	-2.4	0.8	-4.3
Cc1ccc(C2=Nc3ccc(Br)cc3C(c3ccncc3)=NN2)cc1	.	1	-2.7	.	-5.5
CCS(=O)(=O)n1nc(-c2ccco2)nc1SC	1	1.1	-8.2	1.4	4.2
C=CCSc1n[nH]c(-c2ccccc2)n1	0.9	1	-1.7	0.9	76.3*
Cc1nn(-c2ccccc2)c(C)c1/C=N/NC(=O)c1cc(C2CC2)[nH]n1	1	1.1	-6.5	1	20.4
Cn1cc(CNCc2cnc3ccccn23)c(-c2ccc(Oc3ccccc3)cc2)n1	1	0.6	39.2	1	74.1*
Cc1cccc2cc3c(N)c(C(=O)N4CCOCC4)sc3nc12	1.3	1	1.2	2.1*	-8.1
COC(=O)c1cc(-c2ccc(OC)c(OC)c2)n[nH]1	0.9	1	0.0	0.9	8.6
C/C(=N\Nc1ccc(F)cc1F)c1ccc(N2CCOCC2)cc1	1.6	1	-3.6	2.4*	-12.7

Screening data from PubChem BioAssay.
